An excerpt weighted towards active compounds, which were near 3.1% of everything screened.
S100A4 MyoIIA: inhibitors of human S100A4 binding to myosin IIA peptide | S100A4/TAMRA-MyoIIA peptide fluorescence polarization | inhibition, % at 10.7 µM | 360,000 compounds, 0.14% hits | AID 652163;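 active = mean inhibition of at least 70% across replicates, with every replicate also reaching that level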
Target sequence (P26447 whole entry, looked up): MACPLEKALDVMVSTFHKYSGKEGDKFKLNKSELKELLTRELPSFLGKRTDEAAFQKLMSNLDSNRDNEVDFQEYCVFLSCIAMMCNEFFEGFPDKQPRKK
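System – human S100A4 monomer protein, biochemical binding assay · Buffer or medium – Calcium-containing HEPES buffer, pH 7.2 · Timing – 5 min between mix addition and reading · Also added – TAMRA-labelled myosin IIA heavy-chain peptide probe, 5 nM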
ERAP1 HTS inh: ERAP1 (human) enzyme inhibition. Q9NZ08. recombinant ERAP1, Leu-AMC fluorescence, 60 min. inhibition, % at 10.7 µM. 340,000 compounds, 0.15% hits. AID 652197;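 active = mean replicate inhibition of at least 30%, or all replicates individually reaching that 30% level; inactive = mean below 30% and not every replicate reaching it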;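 also: 0% = neutral control wells and 100% = L-leucinethiol positive control wells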
Ecoli rRNA inh: inhibitors of bacterial rRNA selective over humanized ribosomes; E. coli WT GFP vs humanized-ribosome RFP mutants, fluorescence, 24 h; stronger effect = lower value; DMSO median 0, no signal -100; GFP signal change (wild-type ribosome), % (no concentration beside the values); 350,000 compounds, 1.6% hits; AID 720706;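 active = significant combined selectivity score with lowered wild-type GFP, culture density cut under 30%, mutant RFP and density less affected; inactive = any of these conditions unmet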
CFTR F508del cor: CFTR F508del correction in bronchial cells; CFBE cells, YFP halide quenching; stimulated with forskolin plus potentiator P3; % fluorescence drop versus neutral controls; activity (quench increase), % at 7.58 µM; 350,000 compounds, 0.36% hits; AID 720511;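 active = mean added fluorescence quench of at least 8% versus neutral control, with both replicates also reaching 8%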;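 also: cells transiently co-express mutant CFTR-F508del with the halide-sensitive YFP; corrector assay measuring rescue of mutant channel to the surface after 24 h compound exposure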
SIRT5 block: blocks human SIRT5 desuccinylation of peptide; Q9NXA8; Purified SirT5, succinyl-peptide AMC, trypsin-coupled fluorescence; inhibition, % at 15 µM; 330,000 compounds, 1.1% hits; AID 652115; in the data active = inhibition above about 15%
Target sequence (Q9NXA8 whole entry, looked up): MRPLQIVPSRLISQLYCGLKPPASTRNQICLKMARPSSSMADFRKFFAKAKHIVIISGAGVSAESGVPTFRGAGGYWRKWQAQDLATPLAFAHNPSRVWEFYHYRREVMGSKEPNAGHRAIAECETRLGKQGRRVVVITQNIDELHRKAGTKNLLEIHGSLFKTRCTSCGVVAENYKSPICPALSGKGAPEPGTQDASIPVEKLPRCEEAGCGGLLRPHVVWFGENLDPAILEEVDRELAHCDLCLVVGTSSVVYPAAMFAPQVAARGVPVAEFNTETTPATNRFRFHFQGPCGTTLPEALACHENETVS
* hit, by the source's call; x = not tested or not shown.

SMILES	S100A4 MyoIIA	ERAP1 HTS inh	Ecoli rRNA inh	CFTR F508del cor	SIRT5 block
O=C(c1ccc2c(c1)OCO2)N1CC(=O)N2[C@H](C1)[C@@H](c1ccc(C#CCC3CCCC3)cc1)[C@@H]2CO	11.6	-1.3	1.3	2.2	17.8*
Cc1cccc(S(=O)(=O)N2CCCCN3[C@@H](CO)[C@@H](c4ccc(C#C[C@H](C)O)cc4)[C@@H]3C2)c1	3.5	-0.3	-3.6	-0.4	3.8
CCOC(=O)C1CCN(S(=O)(=O)c2ccc3c(c2)CC(=O)N3C)CC1	3.0	100.7*	2.8	-1.4	-3.8
Cc1ccc(C(=O)COC(=O)c2ccc(O)cc2)cc1	0.5	-3.0	-26.6*	2.8	1.4
C=CC[C@@H](CC(=O)N(CCO)Cc1ccccc1)C(=O)N[C@H](COC(=O)[C@@H](CC=C)CC(=O)OC(C)(C)C)c1ccccc1	2.5	12.4	-0.5	-4.4	20.2*
C[C@H]1CN([C@@H](C)CO)C(=O)c2cccc(NC(=O)Nc3ccccc3)c2O[C@H]1CN(C)C(=O)Nc1ccc(C(F)(F)F)cc1	-0.9	0.4	-5.3	1.4	2.3
CCc1nnc(NS(=O)(=O)c2ccc(NC(=O)c3cccc(Br)c3)cc2)s1	-0.2	-0.2	-43.5	-4.7	2.1
C[C@H](NC(=O)N(C)C[C@@H]1OCc2ccccc2-c2c(n(C)c3ccccc23)C(=O)N([C@H](C)CO)C[C@H]1C)c1ccccc1	x	x	-1.7	0.1	x
Cn1nc(-c2ccccc2)cc1NC(=O)Nc1ccc(F)cc1	-7.6	5.6	-39.6*	0.5	-1.6
COc1cccc(S(=O)(=O)Nc2ccc3c(c2)OC[C@H](C)N(Cc2ccccc2F)C[C@H](C)[C@@H](OC)CN(C)C3=O)c1	-1.8	3.4	0.7	1.1	2.7
COc1ccccc1S(=O)(=O)N[C@@H]1CC[C@H](CCNC(=O)C2CCC2)O[C@@H]1CO	1.2	4.6	-0.6	0.2	-0.7
CCn1c2c(c(=N)c3c1CCC3)CCCC2	-0.3	-0.5	9.5	0.9	-6.3
C[C@@H]1CCCCO[C@@H](CN(C)S(=O)(=O)c2ccc(F)cc2)[C@@H](C)CN([C@@H](C)CO)C(=O)c2cc(NS(=O)(=O)c3ccccc3)ccc2O1	0.2	3.9	1.0	2.3	16.2*
Cc1ccc(-n2cc(-c3ccccc3)c3c(N4CCOCC4)ncnc32)cc1	11.5	-1.2	-7.8	8.2*	-4.3
COC(=O)c1ccc(/C=C2/SC(=S)N(CCC(=O)NCCCN3CCOCC3)C2=O)cc1	24.1	-0.4	-3.0	-1.6	23.2*
O=C1NC(c2ccccc2)c2c(-c3ccccc3)n[nH]c21 (stereo not given)	1.5	1.5	21.5	3.6	1.1
N#C[C@@H]1[C@H](c2ccc(C3=CCCC3)cc2)[C@@H](CO)N1C(=O)C1CC1	-6.6	-1.0	1.4	-1.3	-0.6
C[C@@H]1CN([C@H](C)CO)C(=O)c2cc(-c3ccccc3)cnc2O[C@@H]1CN(C)C(=O)c1cccnc1	-1.9	-0.2	1.6	-3.9	15.5*
CC1(c2cccc(Br)c2)NC(=O)N(CC(=O)Nc2ccc3c(c2)OCO3)C1=O (stereo not given)	3.6	2.6	-22.0*	-3.7	-4.0
CCCC(=O)Nc1ccc2c(c1)OC[C@H](C)N(Cc1ccc(-c3ccccn3)cc1)C[C@H](C)[C@@H](OC)CN(C)C2=O	-1.2	-5.1	-0.9	2.7	0.9
COc1cc(NC(=O)c2ccc([N+](=O)[O-])o2)ccc1NC(=O)c1ccco1	-2.1	0.5	-21.7*	-2.7	-0.4
CCN(CC)C(=S)SSC(=S)N(CC)CC	-4.2	-0.7	0.1	14.1*	-3.9
COc1cc(NC(=O)COC(=O)c2n[nH]c3ccccc23)c(C)cc1[N+](=O)[O-]	0.0	-5.1	17.8	19.6*	0.8
CCc1ccc(O)c(-c2cc(C(=O)Nc3cccnc3)[nH]n2)c1	1.0	x	-37.2*	0.9	3.7
CCOCC(=O)OCC(=O)Nc1cc(OC)c([N+](=O)[O-])cc1C	-16.6	-0.8	10.3	0.5	x
